Here are results for four compounds from ChEMBL document CHEMBL1124458, “Electrophilic derivatives of purines as irreversible inhibitors of A1 adenosine receptors” (J Med Chem, 1989).

For assay [1], the target named is T1, Adenosine receptor A1 (Rattus norvegicus, UniProt P25099).
T1 sequence (P25099 whole entry): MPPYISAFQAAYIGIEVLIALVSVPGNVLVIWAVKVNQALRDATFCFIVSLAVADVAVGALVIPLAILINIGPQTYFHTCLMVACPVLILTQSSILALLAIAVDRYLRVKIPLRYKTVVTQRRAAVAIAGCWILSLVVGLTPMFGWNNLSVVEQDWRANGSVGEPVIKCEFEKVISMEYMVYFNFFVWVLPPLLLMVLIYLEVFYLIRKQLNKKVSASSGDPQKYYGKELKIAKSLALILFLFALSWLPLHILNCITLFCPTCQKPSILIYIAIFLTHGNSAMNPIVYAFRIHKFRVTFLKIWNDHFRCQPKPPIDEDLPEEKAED
Description: Affinity for adenosine A1 receptor using [3H]-N6 -(phenylisopropyl)-adenosine (R)-[3H]-PIA in rat brain. Format: tissue-based. The method, boiled down:
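Rat cerebral cortex membranes were incubated with 1 nM (R)-[3H]PIA and a range of competitor concentrations. Each point was run in triplicate, in at least three separate experiments.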

Assay [2] concerns the target T2, Adenosine A2 receptor (Rattus norvegicus, UniProt P29276+P30543). The assay can be described thus: Inhibitory affinity for adenosine A2 receptor using [3H]N-ethyladenosine-5'-uronamide. Format: protein assay.
The target of assay [3] is T3, Adenosine receptors; A1 & A2 (Rattus norvegicus) (UniProt P29276+P25099+P30543). The assay can be described thus: Selectivity ratio between Ki for adenosine A2 and A1 receptors. Type of assay: protein assay.
In assay [4] the target is T4, Adenosine receptor A1 (Bos taurus, UniProt P28190).
T4 sequence (P28190 whole entry): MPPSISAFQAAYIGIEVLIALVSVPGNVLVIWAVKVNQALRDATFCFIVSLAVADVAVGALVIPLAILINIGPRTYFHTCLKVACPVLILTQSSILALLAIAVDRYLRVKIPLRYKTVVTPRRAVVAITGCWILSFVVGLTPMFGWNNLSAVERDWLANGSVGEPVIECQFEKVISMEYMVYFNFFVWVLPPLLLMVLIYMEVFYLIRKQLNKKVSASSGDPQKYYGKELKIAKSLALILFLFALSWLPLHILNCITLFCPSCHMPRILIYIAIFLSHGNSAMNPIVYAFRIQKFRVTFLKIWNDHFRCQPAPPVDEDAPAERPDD
The assay can be described thus: Affinity for Adenosine A1 receptor using [125I]APNEA in calf brain. The method, boiled down: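 Bovine cerebral cortex membranes were pretreated with adenosine deaminase (0.5 unit/mL, 20 min, 37 °C). Membranes (40 µg) were incubated with 125I-APNEA and competitor for 1 h at 37 °C. Separation was by dilution in cold Tris-HCl/MgCl2/EDTA buffer, pH 8.26, with 0.02% Chaps, then glass-filter filtration and gamma counting. Nonspecific binding was defined with 10⁻⁵ M (R)-PIA.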

In assay [5] the target is T1, Adenosine receptor A1. The assay can be described thus: Affinity for A1 adenosine receptor using [3H]-N6 -(phenylisopropyl)-adenosine (R)-[3H]-PIA in rat brain. Format: tissue-based. A digest of the protocol:
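Rat cerebral cortex membranes pretreated with adenosine deaminase (0.5 unit/mL, 20 min, 37 °C). Competition against 1 nM (R)-[3H]PIA over a range of ligand concentrations, in triplicate, in at least three experiments. […] For irreversible ligands the value is an apparent Ki.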

Assay [6] has as its target T5, Adenosine receptor A1 (Rattus norvegicus) (UniProt P25099).
T5 sequence (whole entry): T1 sequence (P25099 whole entry)
Description: Percentage inhibition of [125I]APNEA binding to adenosine A1 receptor from rat brain after 45 min incubation at 500 nM. The method, boiled down: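 Adenosine deaminase-treated rat cerebral cortex membranes were exposed to the ligand for 45 min at 37 °C. They were washed three times, held in buffer with 10⁻⁴ M IBMX for 18 h at 25 °C, washed and re-treated with deaminase. Residual sites were measured by 125I-APNEA saturation (0.1–2.5 nM) against untreated membranes carried through the same procedure.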

Assay [7] has as its target T5, Adenosine receptor A1 (Rattus norvegicus). Description: (§1) Percentage inhibition of [125I]APNEA binding to adenosine A1 receptor from rat brain after 45 min incubation at 1 nM. The method, boiled down:
(§2)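 Rat cerebral cortex membranes pretreated with adenosine deaminase (0.5 unit/mL, 20 min, 37 °C). Incubated with ligand at the stated concentration for 45 min at 37 °C, then washed three times in Tris/MgCl2/EDTA buffer pH 8.26 with 0.02% Chaps. Then 10⁻⁴ M IBMX for 18 h at 25 °C, washed twice and deaminase-treated again. Untreated membranes went through every step as controls.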

The target is the same in assay [8]. The assay can be described thus: Percentage inhibition of [125I]APNEA binding to Adenosine A1 receptor from rat brain after 45 min incubation at 10 nM. A digest of the protocol: as §2
The target in assay [9] is T3, Adenosine receptors; A1 & A2 (Rattus norvegicus). Description: Relative affinities for Adenosine A2 and Adenosine A1 receptors. Type of assay: protein assay.
The target in assay [10] is T5, Adenosine receptor A1 (Rattus norvegicus). The assay can be described thus: Percentage inhibition of [125I]APNEA binding to adenosine A1 receptor from rat brain after 45 min incubation at 10 nM. The method, boiled down:
as §2

Assay [11] concerns the target T2, Adenosine A2 receptor. Description: Inhibition of [3H]N-ethyladenosine-5'-uronamide binding to Adenosine A2 receptor of rat striatal membrane.
In assay [12] the target is T5, Adenosine receptor A1 (Rattus norvegicus). Described as §1. The method, boiled down: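 Rat cerebral cortex membranes, pretreated with adenosine deaminase (0.5 unit/mL, 20 min, 37 °C), incubated with ligand 45 min at 37 °C. Washed three times in Tris/MgCl2/EDTA buffer pH 8.26 with 0.02% Chaps, then 10⁻⁴ M IBMX 18 h at 25 °C to strip reversible ligand. Washed, deaminase-treated again, then 125I-APNEA saturation binding (0.1–2.5 nM; nonspecific 10⁻⁵ M R-PIA). Inhibition is relative to untreated membranes carried through the same steps.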
The source holds these as a separate data set.

For the compound `O=C(Cc1ccc(NC(=O)Cc2ccc(Nc3ncnc4c3ncn4C3O[C@H](CO)[C@@H](O)[C@H]3O)cc2)cc1)NCC/N=C(\S)Nc1ccc(S(=O)(=O)[O-])cc1.[Na+]` (stereo not given in full), the Ki (in general, a dissociation constant, usually derived from enzyme kinetics or from competition with a known ligand) is 51.1 nM at Adenosine receptor A1 [1] and 70 nM on Adenosine A2 receptor [2]. In addition, the Ratio in assay [3] came to 1.37.
Turning to `CCCn1c(=O)c2nc(-c3ccc(OCC(=O)NCC=O)cc3)[nH]c2n(CCC)c1=O`, the Ki on Adenosine receptor A1 [4] was 3.17 nM; at Adenosine receptor A1 [5], 266 nM. In assay [6], the inhibition (in general, the drop in the measured response relative to a control, in per cent) amounted to 0%.
With `O=C(Cc1ccc(NC(=O)Cc2ccc(Nc3ncnc4c3ncn4C3O[C@H](CO)[C@@H](O)[C@H]3O)cc2)cc1)NCC/N=C(\S)Nc1cccc(N=C=S)c1` (stereo not given in full), the inhibition is 62% in assay [7], greater than 90% in assay [8] and greater than 90% in [10]. In addition, in assay [9], the Ratio was 203. Besides, the Ki on Adenosine A2 receptor [11] turned out to be 176 nM.
As to `O=C(Cc1ccc(NC(=O)Cc2ccc(Nc3ncnc4c3ncn4C3O[C@H](CO)[C@@H](O)[C@H]3O)cc2)cc1)NCC/N=C(\S)Nc1ccc(N=C=S)cc1` (stereo not given in full), the inhibition was greater than 80% in assay [8], greater than 80% in assay [10] and 39% in assay [12]. Moreover, on Adenosine A2 receptor [11], the Ki was 191 nM.
